The source made the active and inactive calls. The rule behind the calls is not given here.
Key:
Details in all cases: Homo sapiens
HEK293 [1] = experiment: Inhibition of RyR2 R4496C mutant in HEK293 cells assessed as reduction of caffeine-induced calcium release at 30 uM by fura-2 AM dye based fluorescence assay; format: cell-based
Summary of the method: (§1)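 Fura-2 ratio imaging of single HEK293 cells expressing mutant RyR2 (R4496C), perfused with compound up to 30 µM without pre-incubation. Cytosolic Ca²⁺ level was monitored, and caffeine, a RyR2 agonist, was then added to trigger Ca²⁺ release. Amplitude of the caffeine-induced release was read from the traces.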

[2] = Inhibition of RyR2 R4496C mutant-mediated store overload-induced calcium release in HEK293 cells assessed as reduction in amplitude of spontaneous calcium oscillations by fura-2 AM dye based fluorescence assay; format: cell-based
Summary of the method: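 Single-cell fura-2 ratio traces were recorded in R4496C RyR2-expressing HEK293 cells. Cells were perfused continuously with increasing concentrations (0, 3, 10, 30 µM) without pre-incubation. The amplitude of spontaneous Ca²⁺ oscillations was compared before and after each addition.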

HEK293 [3] = experiment: Inhibition of RyR2 R4496C mutant in HEK293 cells assessed as inhibition of store overload-induced calcium release at 30 uM by fura-2 AM dye based fluorescence assay; format: cell-based
Summary of the method: (§2)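 HEK293 cells expressing RyR2 R4496C, loaded with fura-2 AM, were followed by single-cell Ca²⁺ imaging. Cells were perfused continuously with rising drug levels (0, 3, 10, 30 µM) without pre-incubation. Read-out was the percentage of cells showing spontaneous Ca²⁺ oscillations at each concentration.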

HEK293 [4] = experiment: Induction of cytosolic calcium level in HEK293 cells expressing RyR2 R4496C mutant at 30 uM by fura-2 AM dye based fluorescence assay; format: functional, cell-based; summary of the method: as §1
HEK293 [5] = experiment: Inhibition of RyR2 R4496C mutant in HEK293 cells assessed as inhibition of store overload-induced calcium release at 10 uM by fura-2 AM dye based fluorescence assay; format: cell-based; summary of the method: as §2

Row | Compound | inhibition (HEK293 [1]) | IC50 [2] [µM] | inhibition (HEK293 [3]) | Activity (HEK293 [4]) | inhibition (HEK293 [5]) [%]
1 | COc1ccccc1OCCNCC(O)COc1c(O)ccc2[nH]c3ccccc3c12 (stereo not given) | Active | 9.4 | Active | Active | 70
2 | COc1ccc(O)cc1OCCNCC(O)COc1cccc2[nH]c3ccccc3c12 (stereo not given) | inactive | 19.4 | 80% | inactive | 10
3 | COc1cc(O)ccc1OCCNCC(O)COc1cccc2[nH]c3ccccc3c12 (stereo not given) | inactive | 10.4 | Active | inactive | 10

From ChEMBL document CHEMBL3739269, “Suppression of store overload-induced calcium release by hydroxylated metabolites of carvedilol” (Bioorg Med Chem Lett, 2016)
